The values that follow come from ChEMBL document CHEMBL1134481, “Development of a pharmacophore model for histamine H3 receptor antagonists, using the newly developed molecular modeling program SLATE” (J Med Chem, 2001).

T1 sequence (Q9QYN8 whole entry): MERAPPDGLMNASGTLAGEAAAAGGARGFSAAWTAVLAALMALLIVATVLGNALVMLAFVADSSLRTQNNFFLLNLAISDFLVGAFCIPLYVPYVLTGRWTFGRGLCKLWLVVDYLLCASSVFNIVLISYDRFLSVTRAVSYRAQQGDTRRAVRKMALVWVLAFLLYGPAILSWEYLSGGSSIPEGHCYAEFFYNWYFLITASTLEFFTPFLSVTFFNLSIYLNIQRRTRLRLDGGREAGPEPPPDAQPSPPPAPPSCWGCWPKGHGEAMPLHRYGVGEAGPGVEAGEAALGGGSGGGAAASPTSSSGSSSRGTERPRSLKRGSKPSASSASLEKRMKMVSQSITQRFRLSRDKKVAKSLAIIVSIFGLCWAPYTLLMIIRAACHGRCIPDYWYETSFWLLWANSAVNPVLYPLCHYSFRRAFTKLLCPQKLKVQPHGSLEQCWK

In one assay the target is Histamine H3 receptor (Cavia porcellus, UniProt Q9JI35). The assay is described as follows: Displacement of [3H]Nalpha-methylhistamine from histamine H3 receptors in homogenates of rat cerebral cortex. The settings on record: read-out: pA2 (converted). The format is tissue-based.
Sequence of Histamine H3 receptor (Cavia porcellus, UniProt Q9JI35) (Q9JI35 whole entry): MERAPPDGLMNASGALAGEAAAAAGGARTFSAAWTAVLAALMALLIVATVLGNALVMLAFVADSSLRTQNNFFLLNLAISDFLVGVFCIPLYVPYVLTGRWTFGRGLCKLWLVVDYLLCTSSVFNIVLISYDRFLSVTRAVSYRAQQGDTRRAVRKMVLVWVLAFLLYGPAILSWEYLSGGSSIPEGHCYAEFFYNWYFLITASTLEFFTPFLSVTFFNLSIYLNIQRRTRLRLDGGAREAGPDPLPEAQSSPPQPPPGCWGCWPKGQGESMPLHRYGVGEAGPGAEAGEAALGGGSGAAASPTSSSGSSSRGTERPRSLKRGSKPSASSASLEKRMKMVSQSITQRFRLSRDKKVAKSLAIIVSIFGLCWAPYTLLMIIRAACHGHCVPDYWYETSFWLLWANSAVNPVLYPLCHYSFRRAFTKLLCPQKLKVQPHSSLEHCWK
As for `NC(=NCc1ccc(Cl)cc1)SCCCc1cnc[nH]1` [CLOBENPROPIT], the Kb was 0.158 nM.
Still for that read-out and setting: to `O=C(NCCCc1c[nH]cn1)NC1CCCCC1` belongs 50.1 nM.
Turning to `Ic1ccc(COCCCc2c[nH]cn2)cc1` [IODOPROXYFAN], the Kb was 5.01 nM.
Still for that read-out and setting: to `Clc1ccc(Cc2noc(CCCc3cnc[nH]3)n2)cc1` belongs 7.94 nM; to `c1nc(CCC2CCNCC2)c[nH]1`, 3.98 nM.
Still for that read-out and setting: to `Clc1ccc(CNCCCCCc2c[nH]cn2)cc1` belongs 1.26 nM.
Same read-out and setting: to `S=C(NC1CCCCC1)N1CCC(c2cnc[nH]2)CC1` [THIOPERAMIDE] belongs 1.26 nM.

A further assay addresses T1, Histamine H3 receptor (Rattus norvegicus, UniProt Q9QYN8). The assay is described as follows: (§1) Ability to displace [3H]Nalpha-methylhistamine from histamine H3 receptors in homogenates of rat cerebral cortex. In kind it is tissue-based.
Conditions: not given
Summed up: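 Binding used 30 µg protein and 1 nM [³H]-Nα-methylhistamine with 0.1–10 000 nM compound, in 50 mM Na⁺ phosphate pH 7.4, for 40 min at 25 °C. Samples were filtered on PEI-treated GF/C and counted by scintillation. Ki = IC50/(1+[ligand]/Kd).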
`CC/N=C(\NCc1ccc(Cl)cc1)SCCCc1c[nH]cn1`: affinity was put at a Ki of 7.94 nM.
The same measure, in the same setting: to `CCCS/C(=N/C)NCc1ccc(Cl)cc1` belongs greater than 100000 nM.
Still for that read-out and setting: to `Clc1ccc(CN=C(NC2CCCCC2)SCCCc2cnc[nH]2)cc1` belongs 0.501 nM.
Same read-out and setting: to `c1nc(CCCS/C(=N/C2CCCCC2)NC2CCCCC2)c[nH]1` belongs 12.6 nM; to `C/N=C(/NCc1ccc(Cl)cc1)SCCCc1c[nH]cn1`, 3.16 nM.

The target in another assay is T1, Histamine H3 receptor. Described as §1. In kind it is tissue-based.
Conditions: not given
The gist of the method:
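Rat cortex membranes were made by homogenizing in Tris/HCl (50 mM, 5 mM MgCl₂, 145 mM NaCl, pH 7.4) and spinning at 800g, then twice at 40000g. Binding used 30 µg protein and 1 nM [³H]-Nα-methylhistamine with 0.1–10 000 nM compound, in 50 mM Na⁺ phosphate pH 7.4, for 40 min at 25 °C. Samples were filtered on PEI-treated GF/C and counted by scintillation. Ki = IC50/(1+[ligand]/Kd).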
Compound `O=C(Cc1ccc(Cl)cc1)OCCCc1c[nH]cn1` had an inhibitory constant (Ki) of 14 nM.
Same read-out and setting: to `N=C(Cc1ccc(Cc2cnc[nH]2)cc1)NCc1ccc(Cl)cc1` belongs 7 nM; to `NC(/C=C/C1CC1c1c[nH]cn1)CC1CCCCC1` (stereo unspecified), 0.4 nM; to `CC(C)(C)CC#CC1CC1c1cnc[nH]1` (stereo unspecified), 0.18 nM.

For orientation: Ki means a dissociation constant, usually derived from enzyme kinetics or from competition with a known ligand.
